Screens as filed in PubChem BioAssay.
Cl transport mod: KCC2 cotransporter modulators, thallium flux, primary screen, cell-based, HEK293 KCC2, FluoZin-2 fluorescence, MLSMR; AID 1456, 2008; B-score of Tl+ flux slope (higher = more flux/activation; lower = inhibition) at 10 µM; Solute carrier family 12 member 5 (Homo sapiens), Q9H2X9; 190,000 tested, 2.2% active; KCC2 cells, thallium flux FluoZin-2 fluorescence;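 active means thallium flux slope and its plate-corrected score both differing from the plate sample mean at a set confidence after two filtering rounds, in either direction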;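 further: slope of fluorescence scaled to starting intensity during 10 to 20 s after thallium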
ROMK primary: ROMK potassium channel modulators, primary screen, cell-based, thallium flux, MLSMR library. ATP-sensitive inward rectifier potassium channel 1 (Homo sapiens), P48048. Tet-inducible ROMK, thallium flux fluorescence; actives lie on both sides. B-score at 10 µM. 130,000 tested, 2% active;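 active means signal ratio slope over the read window, or its plate-corrected B-score, at least 3 SD from the plate mean, either direction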;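 further: B-score of the F/F0 ratio slope over 7 to 12 s after thallium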
p47phox inh: p47phox/p22phox peptide binding inhibitors, primary screen, biochemical, uHTS, NADPH oxidase regulatory subunit; 220,000 tested, 0.53% active; inhibition, % at 24.7 µM; fluorescence polarization, 2 h; Neutrophil cytosol factor 1 (Homo sapiens), P14598;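 active means inhibition above about 30%, limit read from the data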
Target sequence (P14598 whole entry, looked up): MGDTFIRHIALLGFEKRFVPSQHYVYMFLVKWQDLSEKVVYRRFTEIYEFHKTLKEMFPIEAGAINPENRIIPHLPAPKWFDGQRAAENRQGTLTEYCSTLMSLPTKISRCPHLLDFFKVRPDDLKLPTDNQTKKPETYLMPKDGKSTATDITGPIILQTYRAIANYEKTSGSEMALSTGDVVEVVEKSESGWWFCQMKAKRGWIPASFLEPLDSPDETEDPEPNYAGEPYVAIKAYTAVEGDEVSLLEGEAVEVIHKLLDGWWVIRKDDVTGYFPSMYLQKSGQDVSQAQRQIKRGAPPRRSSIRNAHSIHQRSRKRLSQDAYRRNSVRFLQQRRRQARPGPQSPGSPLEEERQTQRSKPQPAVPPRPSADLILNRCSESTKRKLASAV
14-3-3 Bad inh: inhibitors of 14-3-3 zeta/Bad binding, primary screen, biochemical, TR-FRET, bovine 14-3-3 zeta; 14-3-3 protein zeta/delta (Bos taurus), P63103; TR-FRET 14-3-3zeta/Dy647-pBad peptide displacement, 1 h; inhibition, % at 21.7 µM; 220,000 tested, 0.71% active;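 active means inhibition above about 70%, limit read from the data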
RBBP9 inh: human RBBP9 inhibitors, primary screen, biochemical, fluorescence polarization, FP-Rh probe, HTS. 220,000 tested, 0.2% active. AID 1515, 2009. inhibition, % at 7.94 µM. recombinant RBBP9;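 active means inhibition above the campaign mean of all tested compounds plus 3 SD, cut at about 14% in these data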
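system = RBBP9 protein | input = RBBP9 at 2.5 µM in dispensed solution, before mixing | measured by = fluorescence polarization (mP), excitation 525 nm, emission 598 nm | incubation = enzyme-compound preincubation 30 min, then probe labeling 45 min, 25 °C | buffer or medium = Tris-NaCl-Pluronic buffer, pH 8.0 | compound = single dose 7.94 µM | also added = FP-Rh probe, 375 nM dispensing solution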
WT yeast gro inh: growth inhibition of WT strain, primary screen, mitochondrial fusion inhibitor project, WT and mutant strains, chemical genetic | mitochondrial fusion phenotypic screen | 190,000 tested, 2.1% active | inhibition, % at 10 µM; in the data active means inhibition above about 58%; tested in S. cerevisiae
KCC2 secondary: KCC2 modulators in sodium-free buffer, confirmation, cell-based, HEK293 KCC2, thallium flux, secondary assay; shares compounds with Cl transport mod; FluoZin2 fluorescence; hits give high values; normalised thallium flux (F/F0 slope) at 10 µM; 3,700 tested, 15% active; AID 1713, 2009;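 active means thallium flux slope above the same plate's solvent-only control mean plus 3 SD; inconclusive means the two replicate wells disagree; inactive means no significant difference from solvent-only control wells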
KCC2 bumet counter: thallium flux persisting under bumetanide in KCC2 cells, confirmation, counter-screen for KCC2 modulator project, cell-based, HEK293 KCC2, FluoZin2, secondary assay 3. normalized thallium flux at 10 µM. shares compounds with Cl transport mod. AID 1714, 2009. HEK293-KCC2 + bumetanide/ouabain; hits give high values. 3,700 tested, 49% active;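 active means thallium entry rate above the same plate's blocked-transporter control wells by more than 3 SD; inconclusive means the two repeat wells disagree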;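 further: raw slope of fluorescence over initial fluorescence between 10 and 20 s after thallium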
KCC2 secondary2: KCC2 modulators without ouabain present, confirmation, cell-based, HEK293 KCC2, thallium flux, FluoZin2, secondary assay 2. shares compounds with Cl transport mod. thallium flux FluoZin2 fluorescence; actives lie on both sides; F/F0 rise rate, 10–20 s post-thallium. normalized thallium flux at 10 µM. 3,700 tested, 23% active. AID 1715, 2009;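 active means thallium flux slope more than 3 SD above or below the plate's solvent-only control mean, mostly below; inconclusive means the two repeat wells disagreed; inactive means no significant shift from solvent-only controls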
HEK293 Tl flux: thallium flux modulation in parental HEK cells, confirmation, counter-screen for KCC2 modulator project, cell-based, counterscreen 1; shares compounds with Cl transport mod; HEK293 parental cells, thallium flux FluoZin2, ouabain; baseline-ratio fluorescence slope, 10–20 s after thallium; thallium flux rate (normalised fluorescence) at 10 µM; 3,700 tested, 46% active; AID 1716, 2009;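 active means thallium flux rate significantly above the same plate's solvent-only control wells, beyond their mean plus 3 SD; inconclusive means the two replicate wells gave conflicting results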
KCC2 retest ouab: KCC2 inhibitors and activators, ouabain retest, confirmation, HEK-KCC2 cells; 3,700 tested, 48% active; shares compounds with Cl transport mod; HEK293-KCC2, thallium flux FluoZin2 fluorescence; bidirectional: low = inhibitor, high = activator; raw Tl+ flux slope (below DMSO = inhibition, above = activation) at 10 µM;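 active means thallium flux slope beyond 3 SD from same-plate DMSO control mean in most replicates, usually higher, sometimes lower; inconclusive means repeat tests gave conflicting results; inactive means no significant difference from controls in most replicates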;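 further: slope of initial-normalized fluorescence between seconds 10 and 20 after thallium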
HEK293 Tl flux2: native HEK Tl+ uptake effects, second counter-screen – HEK cells, counterscreen 2, counter-screen for KCC2 modulator project, confirmation | thallium flux slope at 10 µM | AID 1718, 2009 | 3,700 tested, 33% active | HEK293 parental, thallium flux FluoZin-2 fluorescence slope | shares compounds with Cl transport mod;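 active means thallium flux slope above the same plate's solvent-control mean plus 3 SD in both duplicate wells; inconclusive means duplicate wells that disagreed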;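 further: run without ouabain in cells lacking the KCC2 cotransporter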
Numbers stand for hits. An excerpt weighted towards active compounds, which were near 5.8% of everything screened.

`CCCSc1nc2c(c(=O)[nH]c(=O)n2C)n1C` gave Cl transport mod 11, p47phox inh inactive, 14-3-3 Bad inh inactive, RBBP9 inh inactive, WT yeast gro inh inactive, KCC2 secondary inactive, KCC2 bumet counter inactive, KCC2 secondary2 inactive, HEK293 Tl flux inactive, KCC2 retest ouab inactive and HEK293 Tl flux2 inactive.
`COc1ccc(Cl)cc1C(=O)NNC(=S)NC(=O)c1cc(-c2ccccc2)nc2ccccc12` gave Cl transport mod 4.8, p47phox inh inactive, 14-3-3 Bad inh inactive, RBBP9 inh inactive, WT yeast gro inh inactive, KCC2 secondary inactive, KCC2 bumet counter 0.0087, KCC2 secondary2 inactive, HEK293 Tl flux 0.012, KCC2 retest ouab inactive and HEK293 Tl flux2 inactive.
O=C(NC(=S)Nc1ccc(N2CCOCC2)cc1)c1cncc(Br)c1 was read as Cl transport mod 5.5, ROMK primary inactive, p47phox inh inactive, 14-3-3 Bad inh inactive, RBBP9 inh inactive, WT yeast gro inh inactive, KCC2 secondary inactive, KCC2 bumet counter 0.019, KCC2 secondary2 inactive, HEK293 Tl flux inconclusive, KCC2 retest ouab 0.026 and HEK293 Tl flux2 inactive.
CCOc1ccc2nc(N3C(=O)/C(=C/c4ccc(Cl)cc4)NC3=S)sc2c1 was read as Cl transport mod 19, p47phox inh inactive, 14-3-3 Bad inh inactive, RBBP9 inh inactive, WT yeast gro inh inactive, KCC2 secondary inactive, KCC2 bumet counter 0.045, KCC2 secondary2 0.049, HEK293 Tl flux 0.063, KCC2 retest ouab 0.048 and HEK293 Tl flux2 0.047.
Screening CCc1ccccc1NC(=S)NNC(=O)c1ccccc1Cl returned Cl transport mod 3.21, ROMK primary inactive, p47phox inh inactive, 14-3-3 Bad inh inactive, RBBP9 inh inactive, WT yeast gro inh inactive, KCC2 secondary inactive, KCC2 bumet counter 0.0117, KCC2 secondary2 inactive, HEK293 Tl flux 0.0115, KCC2 retest ouab inactive and HEK293 Tl flux2 0.0135.
Screening COc1ccc(C(=O)CC(=O)c2ccccc2O)cc1OC returned Cl transport mod 7.1, ROMK primary inactive, p47phox inh inactive, 14-3-3 Bad inh inactive, RBBP9 inh inactive, WT yeast gro inh inactive, KCC2 secondary inactive, KCC2 bumet counter 0.011, KCC2 secondary2 inactive, HEK293 Tl flux 0.013, KCC2 retest ouab inactive and HEK293 Tl flux2 inactive.
